{"source": "PubChem BioAssay AID602416", "about": "(Sanford-Burnham Center for Chemical Genomics, 2012)", "note": "Activity calls are given as the source filed them.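 How the source made its calls: active means mean EC50 at or below 20 µM; inactive means the rest.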"}
{"target": "CHO-XBP1 luciferase reporter, IRE1-XBP1 activation, luminescence", "assay": "XBP1 luciferase reporter activation in CHO cells – cell-based, luminescence, set 3, counter-screen for apoptotic UPR arm activator project, SAR follow-up (AID 602416)", "procedure,_shortened": "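Assay system: CHO cells stably expressing XBP1 luciferase reporter, IRE1-XBP1 arm / Probe or stimulus: no tunicamycin stimulus in compound wells / Compound dosing: dose series, DMSO ≤1% final / Schedule: compound exposure 6 h at 37 °C / Measured by: Steady-Glo luminescence / Control set: tunicamycin 10 µg/mL high control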"}
{"smiles": "O=C(Nc1ccc(S(=O)(=O)N2CCC(Cl)CC2)cc1)c1ccc([N+](=O)[O-])o1", "EC50": "> 80 µM (inactive)"}
{"smiles": "CC1CCN(S(=O)(=O)c2ccc(NC(=O)c3ccc([N+](=O)[O-])o3)cc2)CC1", "EC50": "> 80 µM (inactive)"}
{"smiles": "CC(C)(C)C1CCN(S(=O)(=O)c2ccc(NC(=O)c3ccc([N+](=O)[O-])o3)cc2)CC1", "EC50": "> 80 µM (inactive)"}
{"smiles": "O=C(Nc1ccc(S(=O)(=O)N2CCC(F)CC2)cc1)c1ccc([N+](=O)[O-])o1", "EC50": "> 80 µM (inactive)"}
{"smiles": "CC1(C)CCN(S(=O)(=O)c2ccc(NC(=O)c3ccc([N+](=O)[O-])o3)cc2)CC1", "EC50": "> 80 µM (inactive)"}
{"smiles": "O=C(Nc1ccc(S(=O)(=O)N2CCCCC2)cc1)c1ccc([N+](=O)[O-])o1", "EC50": "> 80 µM (inactive)"}
